Measured values taken from ChEMBL document CHEMBL1138836, “4-[5-Fluoro-3-[4-(2-methyl-1H-imidazol-1-yl)benzyloxy]phenyl]-3,4,5,6- tetrahydro-2H-pyran-4-carboxamide, an orally active inhibitor of 5-lipoxygenase with improved pharmacokinetic and toxicology characteristics” (J Med Chem, 2004).

Key:
Mus musculus = experiment: In vivo potency was determined after oral administration to mice by the PAF (platelet activating factor) induced thrombosis assay; format: functional
Summary of the method: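 Male […] mice were dosed orally, then given platelet activating factor to induce thrombosis. ED50 reported in mg/kg.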

[1] = molecular target: T1, Polyunsaturated fatty acid 5-lipoxygenase (Homo sapiens, UniProt P09917); experiment: Inhibition of 5-Lipoxygenase (5-LO) of human whole blood (HWB); format: tissue-based
T1 sequence (P09917 whole entry): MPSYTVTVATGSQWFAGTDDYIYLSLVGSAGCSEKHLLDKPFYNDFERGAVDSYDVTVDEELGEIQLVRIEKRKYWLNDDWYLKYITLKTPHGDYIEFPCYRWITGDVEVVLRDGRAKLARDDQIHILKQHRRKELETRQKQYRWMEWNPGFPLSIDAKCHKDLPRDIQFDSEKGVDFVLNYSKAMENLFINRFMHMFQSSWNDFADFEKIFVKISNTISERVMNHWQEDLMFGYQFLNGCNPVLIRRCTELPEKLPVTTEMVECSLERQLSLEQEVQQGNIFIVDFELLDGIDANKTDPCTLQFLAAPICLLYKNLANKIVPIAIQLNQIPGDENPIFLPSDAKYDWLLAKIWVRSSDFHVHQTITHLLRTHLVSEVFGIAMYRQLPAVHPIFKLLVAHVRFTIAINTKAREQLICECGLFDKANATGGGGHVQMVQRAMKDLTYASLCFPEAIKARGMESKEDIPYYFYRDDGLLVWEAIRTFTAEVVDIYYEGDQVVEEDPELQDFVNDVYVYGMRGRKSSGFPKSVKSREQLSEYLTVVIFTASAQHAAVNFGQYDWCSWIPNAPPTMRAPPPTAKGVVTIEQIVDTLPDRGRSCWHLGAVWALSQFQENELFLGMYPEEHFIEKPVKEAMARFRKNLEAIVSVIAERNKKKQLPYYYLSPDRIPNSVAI

[2] = Bioavailability of compound at 3 mg/kg in guinea pig […]; format: ADME, organism-based, Cavia porcellus; details: in vivo, iv
Summary of the method: (§1)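 Oral bioavailability derived from oral and intravenous pharmacokinetic data. Doses: monkey 5 mg/kg oral vs 3 mg/kg iv; rat and guinea pig 10 mg/kg oral vs 3 mg/kg iv.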

[3] = Bioavailability of compound at 10 mg/kg in guinea pig after oral administration; details: in vivo
[4] = Bioavailability of compound at 3 mg/kg in rat […]; format: ADME, organism-based; details: in vivo, iv; summary of the method: as §1
[5] = Maximum concentration of compound found in plasma at 5 mg/kg after oral administration; format: ADME, organism-based; design: dose 5 mg/kg, route oral; details: cercopithecidae
Summary of the method: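 Male cynomolgus monkeys, three animals, single 5 mg/kg oral dose with plasma concentration followed over time. Values are mean ± SEM (n = 3), Cmax in μg/mL.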

[6] = Bioavailability of compound at 10 mg/kg in rat after oral administration; format: ADME, organism-based; details: in vivo; summary of the method: as §1
[7] = Oral bioavailability of compound at 5 mg/kg in monkey; format: ADME, organism-based; details: cercopithecidae, in vivo; summary of the method: as §1
[8] = Bioavailability of compound at 3 mg/kg in monkey […]; format: ADME, organism-based; details: cercopithecidae, in vivo, iv; summary of the method: as §1

Row | IC50 [1] [nM] | Compound | ED50 (Mus musculus) [mg/kg] | other results
1 | 280 | CNC(=O)C1(c2cc(F)cc(OCc3ccc(-n4ccnc4C)cc3)c2)CCOCC1 | 13 | 
2 | 340 | Cc1nccn1-c1ccc(COc2cc(F)cc(C3(C(N)=O)CCOCC3)c2)cc1 |  | bioavailability [2]: 108%; bioavailability [3]: 108%; bioavailability [4]: 102%; Cmax [5]: 1570 ng/mL; bioavailability [6]: 102%; bioavailability [7]: 88%; bioavailability [8]: 88%
3 | > 1000 | Cc1nccn1-c1ccc(COc2cc(F)cc(C3(C(=O)O)CCOCC3)c2)cc1 |  | 
4 | 130 | CC(=O)C1(c2cc(F)cc(OCc3ccc(-n4ccnc4C)cc3)c2)CCOCC1 | 12 | 
5 | 810 | Cc1nccn1-c1ccc(COc2cc(F)cc(C3(C(=O)N(C)C)CCOCC3)c2)cc1 | > 20 | 

The next lines start with the molecule.

Row | Compound | IC50 [1] [nM] | ED50 (Mus musculus) [mg/kg] | other results
6 | CCOC1(c2cc(F)cc(OCc3ccc(-n4ccnc4C)cc3)c2)CCOCC1 | 80 | 5 | 
7 | Cc1nccn1-c1ccc(COc2cc(F)cc(C3([S+](C)[O-])CCOCC3)c2)cc1 (stereo unspecified) | > 1000 |  | 
8 | COC1(c2cc(F)cc(OCc3ccc(-n4ccnc4C)cc3)c2)CCOCC1 | 60 | 2 | 
9 | Cc1nccn1-c1ccc(COc2cc(F)cc(C3(O)CCOCC3)c2)cc1 | > 1000 |  | 
10 | CSC1(c2cc(F)cc(OCc3ccc(-n4ccnc4C)cc3)c2)CCOCC1 | 72 | 5 | 
11 | CCOC(=O)C1(c2cc(F)cc(OCc3ccc(-n4ccnc4C)cc3)c2)CCOCC1 | 200 | 16 | 
12 | Cc1nccn1-c1ccc(COc2cc(F)cc(C3(S(C)(=O)=O)CCOCC3)c2)cc1 | > 1000 |  | 
